{"source": "ChEMBL document CHEMBL2034866", "about": "“Design, synthesis and biological evaluation of a novel series of 1,3,4-oxadiazole bearing N-methyl-4-(trifluoromethyl)phenyl pyrazole moiety as cytotoxic agents” (Eur J Med Chem, 2012)", "key": {"A549": {"system": "A549", "assay": "Cytotoxicity against human A549 cells after 24 hrs by MTT assay", "type": "functional, cell-based", "details": "A549, 24 h", "how_it_was_run": "(§1)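 Exponentially growing cells were seeded at 10⁴ cells/well and allowed to attach for 24 h. Compounds were dissolved in 0.1% DMSO, diluted in medium and added across 1–100 for 24 h; controls received medium with 0.1% DMSO. MTT (1 mg/mL) was added for 4 h at 37 °C, formazan was solubilised in DMSO and A540 read. Assays were run in triplicate, with % cytotoxicity calculated from control-, blank- and test-well absorbances.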"}, "MCF7 [1]": {"system": "MCF7", "assay": "Cytotoxicity against human MCF7 cells after 48 hrs by MTT assay", "type": "functional, cell-based", "details": "MCF7, 48 h", "how_it_was_run": "(§2)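 Time-course MTT: MCF-7 cells were seeded at 5 × 10³ cells/well and exposed to compounds at 1–50. % cytotoxicity and IC50 were determined at 24, 48 and 72 h using MTT read-out at 540 nm. Each experiment was performed independently three times and reported as mean ± SD.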"}, "MCF7 [2]": {"system": "MCF7", "assay": "Cytotoxicity against human MCF7 cells at 1 to 50 uM by MTT assay", "type": "functional, cell-based", "details": "TDE = time-dependent effect", "how_it_was_run": "as §2"}, "[3]": {"assay": "Cytotoxicity against mouse EAC cells after 24 hrs by MTT assay", "type": "functional, cell-based", "details": "Ehrlich", "how_it_was_run": "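Mouse Ehrlich ascites tumour cells were given at least one in vitro passage before use, then plated at 10⁴ cells/well with 24 h attachment. Compounds in 0.1% DMSO/medium were tested at 1–100 for 24 h against vehicle controls. MTT (1 mg/mL) was applied for 4 h at 37 °C, formazan dissolved in DMSO and A540 read. Done in triplicate; % cytotoxicity was taken relative to control and blank absorbances.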"}, "MCF7 [4]": {"system": "MCF7", "assay": "Cytotoxicity against human MCF7 cells after 24 hrs by MTT assay", "type": "functional, cell-based", "details": "for pIC50: MCF7, 24 h", "how_it_was_run": "as §1"}, "MCF7 [5]": {"system": "MCF7", "assay": "Cytotoxicity against human MCF7 cells after 72 hrs by MTT assay", "type": "functional, cell-based", "details": "MCF7, 72 h", "how_it_was_run": "as §2"}, "MCF7 [6]": {"system": "MCF7", "assay": "Ratio of IC50 for human MCF7 cells after 24 hrs to IC50 for human MCF7 cells after 48 hrs by MTT assay", "type": "functional", "how_it_was_run": "(§3)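 MCF-7 cells at 5 × 10³ cells/well were treated with compounds at 1–50, and MTT IC50 values were determined at 24, 48 and 72 h (three independent experiments, mean ± SD). The fold reduction is the 24 h IC50 divided by the 48 h or 72 h IC50.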"}, "MCF7 [7]": {"system": "MCF7", "assay": "Ratio of IC50 for human MCF7 cells after 24 hrs to IC50 for human MCF7 cells after 72 hrs by MTT assay", "type": "functional", "how_it_was_run": "as §3"}}, "note": "pIC50: −log10 of the molar value.", "data": [{"smiles": "COc1cccc2c1C(=O)c1c(O)c3c(c(O)c1C2=O)C[C@@](O)(C(=O)CO)C[C@@H]3O[C@H]1C[C@H](N)[C@H](O)[C@H](C)O1", "note": "[DOXORUBICIN]", "values": [{"measurement": "pIC50", "setting": "A549", "value": 5.48}]}, {"smiles": "Cn1nc(-c2nnc(SCc3c(F)cccc3F)o2)cc1-c1ccc(C(F)(F)F)cc1", "values": [{"measurement": "pIC50", "setting": "MCF7 [1]", "value": 4.69}, {"measurement": "pIC50", "setting": "A549", "value": 4.42}, {"measurement": "Activity", "setting": "MCF7 [2]", "value": "tde"}, {"measurement": "pIC50", "setting": "[3]", "value": 4.55}, {"measurement": "Activity", "setting": "MCF7 [4]", "value": "Dose-dependent effect"}, {"measurement": "pIC50", "setting": "MCF7 [4]", "value": 4.58}, {"measurement": "pIC50", "setting": "MCF7 [5]", "value": 4.79}]}, {"smiles": "Cn1nc(-c2nnc(SCCOc3ccccc3F)o2)cc1-c1ccc(C(F)(F)F)cc1", "values": [{"measurement": "pIC50", "setting": "MCF7 [1]", "value": 4.72}, {"measurement": "pIC50", "setting": "A549", "value": 4.32}, {"measurement": "Activity", "setting": "MCF7 [2]", "value": "tde"}, {"measurement": "pIC50", "setting": "[3]", "value": 4.60}, {"measurement": "Activity", "setting": "MCF7 [4]", "value": "Dose-dependent effect"}, {"measurement": "pIC50", "setting": "MCF7 [4]", "value": 4.64}, {"measurement": "pIC50", "setting": "MCF7 [5]", "value": 4.85}]}, {"smiles": "Cn1nc(-c2nnc(SCc3ccc(Cl)cc3F)o2)cc1-c1ccc(C(F)(F)F)cc1", "values": [{"measurement": "pIC50", "setting": "MCF7 [1]", "value": 4.91}, {"measurement": "pIC50", "setting": "A549", "value": 4.32}, {"measurement": "Activity", "setting": "MCF7 [2]", "value": "tde"}, {"measurement": "pIC50", "setting": "[3]", "value": 4.58}, {"measurement": "Activity", "setting": "MCF7 [4]", "value": "Dose-dependent effect"}, {"measurement": "pIC50", "setting": "MCF7 [4]", "value": 4.74}, {"measurement": "pIC50", "setting": "MCF7 [5]", "value": 5.01}]}, {"smiles": "Cn1nc(-c2ccc(C(F)(F)F)cc2)cc1-c1nnc(S)o1", "values": [{"measurement": "pIC50", "setting": "[3]", "value": 4.12}, {"measurement": "pIC50", "setting": "MCF7 [4]", "value": "< 4.00"}]}, {"smiles": "Cn1nc(-c2ccc(C(F)(F)F)cc2)cc1-c1nnc(SCc2cccc(Cl)c2Cl)o1", "values": [{"measurement": "pIC50", "setting": "A549", "value": 4.07}, {"measurement": "pIC50", "setting": "[3]", "value": 4.25}, {"measurement": "pIC50", "setting": "MCF7 [4]", "value": 4.22}]}, {"smiles": "Cn1nc(-c2nnc(SCc3ccc(C(F)(F)F)cc3)o2)cc1-c1ccc(C(F)(F)F)cc1", "values": [{"measurement": "pIC50", "setting": "MCF7 [1]", "value": 5.05}, {"measurement": "pIC50", "setting": "A549", "value": 4.53}, {"measurement": "Activity", "setting": "MCF7 [2]", "value": "tde"}, {"measurement": "pIC50", "setting": "[3]", "value": 4.69}, {"measurement": "Activity", "setting": "MCF7 [4]", "value": "Dose-dependent effect"}, {"measurement": "pIC50", "setting": "MCF7 [4]", "value": 4.81}, {"measurement": "Ratio IC50", "setting": "MCF7 [6]", "value": 1.75}, {"measurement": "Ratio IC50", "setting": "MCF7 [7]", "value": 2.96}, {"measurement": "pIC50", "setting": "MCF7 [5]", "value": 5.28}]}, {"smiles": "Cn1nc(-c2nnc(SCc3ccc(Cl)c(Cl)c3)o2)cc1-c1ccc(C(F)(F)F)cc1", "values": [{"measurement": "pIC50", "setting": "A549", "value": 4.35}, {"measurement": "pIC50", "setting": "[3]", "value": 4.33}, {"measurement": "pIC50", "setting": "MCF7 [4]", "value": 4.57}]}, {"smiles": "Cn1nc(-c2nnc(SCCc3ccc(F)cc3)o2)cc1-c1ccc(C(F)(F)F)cc1", "values": [{"measurement": "pIC50", "setting": "MCF7 [1]", "value": 4.68}, {"measurement": "pIC50", "setting": "A549", "value": 4.41}, {"measurement": "Activity", "setting": "MCF7 [2]", "value": "tde"}, {"measurement": "pIC50", "setting": "[3]", "value": 4.53}, {"measurement": "Activity", "setting": "MCF7 [4]", "value": "Dose-dependent effect"}, {"measurement": "pIC50", "setting": "MCF7 [4]", "value": 4.60}, {"measurement": "pIC50", "setting": "MCF7 [5]", "value": 4.74}]}, {"smiles": "Cn1nc(-c2ccc(C(F)(F)F)cc2)cc1-c1nnc(SCc2c(F)cccc2F)o1", "values": [{"measurement": "pIC50", "setting": "A549", "value": 4.14}, {"measurement": "pIC50", "setting": "[3]", "value": 4.41}, {"measurement": "pIC50", "setting": "MCF7 [4]", "value": 4.34}]}, {"smiles": "Cn1nc(-c2nnc(S)o2)cc1-c1ccc(C(F)(F)F)cc1", "values": [{"measurement": "pIC50", "setting": "[3]", "value": 4.17}, {"measurement": "pIC50", "setting": "MCF7 [4]", "value": "< 4.00"}]}, {"smiles": "Cn1nc(-c2ccc(C(F)(F)F)cc2)cc1-c1nnc(SCc2cccc([N+](=O)[O-])c2)o1", "values": [{"measurement": "pIC50", "setting": "[3]", "value": "< 4.00"}, {"measurement": "pIC50", "setting": "MCF7 [4]", "value": "< 4.00"}]}, {"smiles": "Cn1nc(-c2ccc(C(F)(F)F)cc2)cc1-c1nnc(SCCc2ccc(F)cc2)o1", "values": [{"measurement": "pIC50", "setting": "A549", "value": 4.07}, {"measurement": "pIC50", "setting": "[3]", "value": 4.40}, {"measurement": "pIC50", "setting": "MCF7 [4]", "value": 4.34}]}, {"smiles": "Cn1nc(-c2nnc(SCc3cccc(Cl)c3Cl)o2)cc1-c1ccc(C(F)(F)F)cc1", "values": [{"measurement": "pIC50", "setting": "A549", "value": 4.27}, {"measurement": "pIC50", "setting": "[3]", "value": 4.43}, {"measurement": "pIC50", "setting": "MCF7 [4]", "value": 4.49}]}, {"smiles": "Cn1nc(-c2nnc(SCc3cccc([N+](=O)[O-])c3)o2)cc1-c1ccc(C(F)(F)F)cc1", "values": [{"measurement": "pIC50", "setting": "[3]", "value": "< 4.00"}, {"measurement": "pIC50", "setting": "MCF7 [4]", "value": "< 4.00"}]}, {"smiles": "Cn1nc(-c2ccc(C(F)(F)F)cc2)cc1-c1nnc(SCc2ccc(C(F)(F)F)cc2)o1", "values": [{"measurement": "pIC50", "setting": "A549", "value": 4.40}, {"measurement": "pIC50", "setting": "[3]", "value": 4.56}, {"measurement": "pIC50", "setting": "MCF7 [4]", "value": 4.57}]}, {"smiles": "Cn1nc(-c2ccc(C(F)(F)F)cc2)cc1-c1nnc(SCCOc2ccccc2F)o1", "values": [{"measurement": "pIC50", "setting": "A549", "value": 4.17}, {"measurement": "pIC50", "setting": "[3]", "value": 4.45}, {"measurement": "pIC50", "setting": "MCF7 [4]", "value": 4.48}]}]}
